The source made the active and inactive calls. The rule behind the calls is not given here.
Legend:
[1] = test system: Mus musculus; experiment: Anti-schizophrenic activity in C57BL/6J mouse assessed as protection against MK-801-induced auditory gating deficit by measuring prepulse inhibition impairment at 0.3 mg/kg, ip at 8 to 16 dB prepulse intensity (reference value: 11%); assay type: functional; set-up: scale not given: the % may be the effect or the level left
[2] = Oral bioavailability in rat at 60 mg/kg by LC-MS/MS analysis; assay type: ADME, organism-based; conditions: in vivo
Procedure, shortened: (§1)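 Rat plasma stored at -20 °C, spiked with internal standard, protein-precipitated with methanol, centrifuged and filtered before LC-MS/MS. C18 column at 40 °C, acetonitrile/0.1% formic acid (80:20) isocratic at 0.5 mL/min. Positive ESI with MRM m/z 400.0->129.9. Parameters taken per rat by non-compartmental analysis, n = 3.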

[3] = test system: Mus musculus; experiment: (§2) Anti-schizophrenic activity in C57BL/6J mouse assessed as protection against MK-801-induced auditory gating deficit by measuring prepulse inhibition impairment at 1 mg/kg, ip at 8 to 16 dB prepulse intensity (reference value: 11%); assay type: functional; set-up: scale not given: the % may be the effect or the level left
[4] = test system: Mus musculus; experiment: Anti-schizophrenic activity in ip dosed C57BL/6J mouse assessed as protection against MK-801-induced auditory gating deficit by measuring reduction in prepulse inhibition impairment at 8 to 16 dB prepulse intensity; assay type: functional, organism-based
[5] = target: Glutamate NMDA receptor; Grin1/Grin2b (Rattus norvegicus) (UniProt P35439+Q00960); experiment: Positive allosteric modulation of rat GluN1/GluN2B receptor expressed in Xenopus laevis oocytes assessed as increase in glycine/glutamate-induced channel current 10 uM by two-electrode voltage clamp method; assay type: cell-based
[6] = Apparent volume of distribution in rat at 3 mg/kg, iv by LC-MS/MS analysis; assay type: ADME, organism-based; conditions: in vivo; procedure, shortened: as §1
[7] = target: T1, Neuronal acetylcholine receptor subunit alpha-7 (Homo sapiens, UniProt P36544); experiment: (§3) Positive allosteric modulation of human alpha7 nAChR expressed in Xenopus laevis oocytes assessed as increase in acetylcholine-induced channel current at 10 uM at -90 mV holding potential preincubated for 2 mins followed by co-application with acetylcholine for 10 secs by two-electrode voltage clamp method relative to control; assay type: cell-based
[8] = test system: Mus musculus; experiment: Anti-schizophrenic activity in C57BL/6J mouse assessed as protection against MK-801-induced auditory gating deficit by measuring prepulse inhibition impairment at 0.1 mg/kg, ip at 8 to 16 dB prepulse intensity (reference value: 11%); assay type: functional; set-up: scale not given: the % may be the effect or the level left
[9] = Drug uptake in C57BL/6J mouse brain at 1 mg/kg, ip after 8 hrs by LC-MS/MS analysis; assay type: ADME, organism-based; conditions: read-out: Drug uptake
Procedure, shortened: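 C57BL/6J mice given 1 mg/kg i.p. from a 0.4 mg/mL solution in 10% DMSO/50% PEG400/40% SBECD. Plasma and brain taken at 0.5, 2 and 8 h. Samples mixed with internal standard in methanol/acetonitrile (1:1), centrifuged and diluted 10x in methanol:water with 0.1% FA, then measured by HPLC-MS-MS. n = 3; ratio is brain over plasma concentration.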

[10] = target: T1, Neuronal acetylcholine receptor subunit alpha-7; experiment: as §3, with “by” for “by co-application with”, “addition in presence of alpha7 nAChR antagonist MLA” for “for 10 secs”; assay type: cell-based
[11] = Half life in rat at 3 mg/kg, iv by LC-MS/MS analysis; assay type: ADME, organism-based; conditions: in vivo; procedure, shortened: as §1
[12] = test system: Mus musculus; experiment: as §2, with “intensity pretreated for 30 mins followed by MK-801 treatment and measured after 30 mins” for “intensity”, “8.7%)” for “11%)”; assay type: functional; set-up: scale not given: the % may be the effect or the level left
[13] = target: T2, 5-hydroxytryptamine receptor 3A (Homo sapiens) (UniProt P46098); experiment: Positive allosteric modulation of human 5-HT3A receptor expressed in Xenopus laevis oocytes assessed as increase in 5-HT-induced channel current at 10 uM at -90 mV holding potential by two-electrode voltage clamp method; assay type: cell-based
T2 sequence (whole entry): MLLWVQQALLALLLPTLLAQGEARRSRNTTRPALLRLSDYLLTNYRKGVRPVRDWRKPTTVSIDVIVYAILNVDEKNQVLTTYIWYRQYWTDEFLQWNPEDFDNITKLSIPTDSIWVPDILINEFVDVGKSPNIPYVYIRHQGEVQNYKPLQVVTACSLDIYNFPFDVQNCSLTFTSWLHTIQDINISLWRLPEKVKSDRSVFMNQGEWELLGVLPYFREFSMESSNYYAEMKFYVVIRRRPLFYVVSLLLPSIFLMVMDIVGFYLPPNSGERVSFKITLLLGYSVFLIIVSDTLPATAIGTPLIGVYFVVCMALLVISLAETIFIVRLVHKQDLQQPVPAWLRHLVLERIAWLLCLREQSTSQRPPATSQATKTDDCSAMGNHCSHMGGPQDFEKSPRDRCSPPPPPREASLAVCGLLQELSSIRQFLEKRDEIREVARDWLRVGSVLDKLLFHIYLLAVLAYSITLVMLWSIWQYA

[14] = target: T1, Neuronal acetylcholine receptor subunit alpha-7; experiment: Positive allosteric modulation of human alpha7 nAChR expressed in Xenopus laevis oocytes assessed as increase in acetylcholine-induced channel current at -90 mV holding potential preincubated for 2 mins followed by co-application with acetylcholine for 10 secs by two-electrode voltage clamp method; assay type: cell-based
[15] = Cmax in rat at 60 mg/kg, po by LC-MS/MS analysis; assay type: ADME, organism-based; set-up: dose 60 mg/kg, route oral; conditions: in vivo; procedure, shortened: as §1
[16] = test system: Mus musculus; experiment: as §2, with “intensity pretreated for 30 mins starting from 30 mins post alpha7 nAChR antagonist MLA treatment followed by MK-801 treatment and measured after 30 mins” for “intensity”, “8.7%)” for “11%)”; assay type: functional; set-up: scale not given: the % may be the effect or the level left
Procedure, shortened: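 Mice given MLA 3 mg/kg i.p. 30 min before, then compound 1 mg/kg i.p. 60 min before test and MK-801 0.1 mg/kg i.p. 30 min before test. PPI measured at prepulses 8-16 dB above 68 dB background. %PPI = (1 − prepulse-pulse/pulse-only)×100, one-way ANOVA.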

[17] = Cmax in rat at 3 mg/kg, iv by LC-MS/MS analysis; assay type: ADME, organism-based; set-up: dose 3 mg/kg, route intravenous; conditions: in vivo; procedure, shortened: as §1

T1 sequence (P36544 whole entry): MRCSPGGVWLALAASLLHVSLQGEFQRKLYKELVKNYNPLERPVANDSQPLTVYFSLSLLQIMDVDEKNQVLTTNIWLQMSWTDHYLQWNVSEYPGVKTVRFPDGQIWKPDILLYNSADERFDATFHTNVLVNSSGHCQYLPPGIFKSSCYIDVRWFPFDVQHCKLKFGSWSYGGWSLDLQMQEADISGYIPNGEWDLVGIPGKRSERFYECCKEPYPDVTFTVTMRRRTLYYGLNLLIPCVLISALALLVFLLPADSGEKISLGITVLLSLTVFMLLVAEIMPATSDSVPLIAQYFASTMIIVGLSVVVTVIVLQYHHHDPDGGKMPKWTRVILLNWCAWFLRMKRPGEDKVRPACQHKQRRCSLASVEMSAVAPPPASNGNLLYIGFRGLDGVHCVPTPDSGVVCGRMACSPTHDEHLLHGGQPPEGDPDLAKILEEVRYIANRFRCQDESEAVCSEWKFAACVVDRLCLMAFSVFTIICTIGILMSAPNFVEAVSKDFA

- bioavailability [2]: 8%
- Activity [5]: inactive
- Vd [6]: 0.069 L/kg
- %max [7]: 1630%
- concentration at 8 h [9]: 3.7 ng/g
- Activity [10]: inactive
- half-life [11]: 10.8 h
- Activity [13]: inactive
- Activity [14]: Dose-dependent effect
- Cmax [15]: 200 ng/mL
- Cmax [17]: 700 ng/mL
Compound: Cc1cccc(Cl)c1-n1cnc2nc(SCc3ccccc3)sc2c1=O
- Activity [1]: 26%
- Activity [3]: 28%
- Activity [4]: Dose-dependent effect
- Activity [8]: 22%
- Activity [12]: 30%
- Activity [16]: 14%
